Test results as given in ChEMBL document CHEMBL1649147, “Antistaphylococcal activity of dihydrophthalazine antifolates, a family of novel antibacterial drugs” (2009).
In brackets after ≈: the same amount, converted by molar mass.

Columns and labels:
Staphylococcus aureus [1] = test: Antibacterial activity against methicillin-susceptible Staphylococcus aureus by agar dilution method; type: functional
In short: (§1)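 Agar dilution on Mueller-Hinton agar per CLSI guidelines. S. aureus ATCC 29213 and E. faecalis ATCC 29212 were run with each set, and test MICs were accepted only when the control strains fell within acceptable ranges.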

Staphylococcus aureus [2] = test: Antibacterial activity against methicillin-resistant Staphylococcus aureus ATCC 43300 by broth macrodilution method; type: functional; details: ATCC43300
[3] = system: Staphylococcus epidermidis; test: Antibacterial activity against methicillin-resistant coagulase-negative Staphylococcus epidermidis 197 by broth macrodilution method; type: functional
[4] = system: Staphylococcus epidermidis; test: Antibacterial activity against methicillin-susceptible coagulase-negative Staphylococcus epidermidis 051 by broth macrodilution method; type: functional
Staphylococcus aureus [5] = test: Antibacterial activity against methicillin-susceptible, vancomycin-intermediate Staphylococcus aureus 505 by broth macrodilution method; type: functional
Staphylococcus aureus [6] = test: Antibacterial activity against Tmp-susceptible coagulase-negative Staphylococcus aureus by agar dilution method; type: functional
In short: (§2)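 MICs by agar dilution on Mueller-Hinton agar following CLSI guidelines. S. aureus ATCC 29213 and E. faecalis ATCC 29212 were run as quality controls with each set, and test-strain MICs were kept only if control MICs fell within acceptable ranges.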

[7] = system: Staphylococcus epidermidis; test: Antibacterial activity against methicillin-resistant coagulase-negative Staphylococcus epidermidis 225 by broth macrodilution method; type: functional
Staphylococcus aureus [8] = test: microbe, parasite or virus in culture; details: ATCC29213
Staphylococcus aureus [9] = test: Antibacterial activity against Tmp-resistant Staphylococcus aureus by agar dilution method; type: functional; in short: as §2
Staphylococcus aureus [10] = test: Antibacterial activity against methicillin-susceptible Staphylococcus aureus ATCC 29213 by broth macrodilution method; type: functional; details: ATCC29213
[11] = system: coagulase-negative staphylococci; test: Antibacterial activity against methicillin-susceptible coagulase-negative staphylococci by agar dilution method
[12] = system: coagulase-negative staphylococci; test: Antibacterial activity against Tmp-resistant coagulase-negative staphylococci by agar dilution method
Staphylococcus aureus [13] = test: Antibacterial activity against methicillin-resistant Staphylococcus aureus by agar dilution method; type: functional; in short: as §1
[14] = system: coagulase-negative staphylococci; test: Antibacterial activity against methicillin-resistant coagulase-negative staphylococci by agar dilution method
[15] = system: Staphylococcus epidermidis; test: Antibacterial activity against methicillin-resistant, vancomycin-intermediate coagulase-negative Staphylococcus epidermidis 225 by agar dilution method; type: functional; in short: as §1
[16] = system: Staphylococcus epidermidis; test: Antibacterial activity against methicillin-susceptible coagulase-negative Staphylococcus epidermidis 057 by broth macrodilution method; type: functional
Staphylococcus aureus [17] = test: Antibacterial activity against methicillin-susceptible Staphylococcus aureus 505 by broth macrodilution method; type: functional
[18] = system: coagulase-negative staphylococci; test: Antibacterial activity against Tmp-susceptible coagulase-negative staphylococci by agar dilution method
[19] = system: Staphylococcus epidermidis; test: Antibacterial activity against methicillin-resistant, Linezolid non-susceptible coagulase-negative Staphylococcus epidermidis 345 by agar dilution method; type: functional
Staphylococcus aureus [20] = test: Antibacterial activity against Tmp-susceptible Staphylococcus aureus by agar dilution method; type: functional; in short: as §2
Staphylococcus aureus [21] = test: Antibacterial activity against methicillin-resistant Staphylococcus aureus 507 by broth macrodilution method; type: functional
[22] = system: Staphylococcus epidermidis; test: Antibacterial activity against methicillin-resistant coagulase-negative Staphylococcus epidermidis 345 by broth macrodilution method; type: functional
Staphylococcus aureus [23] = test: Antibacterial activity against methicillin-resistant Staphylococcus aureus 145 by broth macrodilution method; type: functional
Staphylococcus aureus [24] = test: microbe, parasite or virus in culture; details: 505
Staphylococcus aureus [25] = test: microbe, parasite or virus in culture; details: ATCC43300
Staphylococcus aureus [26] = test: Antibacterial activity against vancomycin-resistant Staphylococcus aureus VRS1 by broth macrodilution method; type: functional
In short: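 Michigan VRSA strain, one of 12 staphylococci later used in time-kill studies. MIC was determined by broth macrodilution and reported in μg/ml.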

[27] = system: Staphylococcus epidermidis; test: Antibacterial activity against methicillin-resistant coagulase-negative Staphylococcus epidermidis 074 by broth macrodilution method; type: functional
[28] = system: Staphylococcus epidermidis; test: Antibacterial activity against methicillin-resistant coagulase-negative Staphylococcus epidermidis 197 after 50 passages by agar dilution method; type: functional
In short: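 Daily serial passage for up to 50 days at 35°C for 24 h in 1 ml MHB. Each transfer used 10 µl from the tube nearest the MIC (1–2 dilutions below) with the same turbidity as the drug-free control. MICs were measured by agar dilution, with changes given as log2 steps.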

Staphylococcus aureus [29] = test: Antibacterial activity against methicillin-resistant and vancomycin-resistant Staphylococcus aureus VRS1 by agar dilution method; type: functional; in short: as §1

Structure (SMILES): COc1cc(Cc2cnc(N)nc2N)cc(OC)c1OC [TRIMETHOPRIM]
- MIC50 (Staphylococcus aureus [1]): 0.5 µg/mL (≈ 1.72 µM)
- MIC90 (Staphylococcus aureus [1]): > 128 µg/mL
- MIC (Staphylococcus aureus [2]): 1 µg/mL (≈ 3.44 µM)
- MIC [3]: 0.5 µg/mL (≈ 1.72 µM)
- MIC [4]: 128 µg/mL (≈ 441 µM)
- MIC (Staphylococcus aureus [5]): 1 µg/mL (≈ 3.44 µM)
- MIC (Staphylococcus aureus [6]): 0.03 µg/mL (≈ 0.103 µM)
- MIC [7]: > 128 µg/mL
- MIC (Staphylococcus aureus [8]): > 128 µg/mL
- MIC (Staphylococcus aureus [9]): 32 µg/mL (≈ 110 µM)
- MIC50 (Staphylococcus aureus [9]): > 128 µg/mL
- MIC (Staphylococcus aureus [10]): 1 µg/mL (≈ 3.44 µM)
- MIC90 [11]: 64 µg/mL (≈ 220 µM)
- MIC50 [12]: > 128 µg/mL
- MIC (Staphylococcus aureus [13]): ≤ 0.008 µg/mL
- MIC50 (Staphylococcus aureus [13]): 0.5 µg/mL (≈ 1.72 µM)
- MIC50 [14]: 128 µg/mL (≈ 441 µM)
- MIC [15]: > 128 µg/mL
- MIC [16]: 128 µg/mL (≈ 441 µM)
- MIC (Staphylococcus aureus [17]): 1 µg/mL (≈ 3.44 µM)
- MIC50 [18]: 0.25 µg/mL (≈ 0.861 µM)
- MIC90 [18]: 2 µg/mL (≈ 6.89 µM)
- MIC [19]: > 128 µg/mL
- MIC50 (Staphylococcus aureus [20]): 0.5 µg/mL (≈ 1.72 µM)
- MIC90 (Staphylococcus aureus [20]): 0.5 µg/mL (≈ 1.72 µM)
- MIC (Staphylococcus aureus [21]): 128 µg/mL (≈ 441 µM)
- MIC [22]: > 128 µg/mL
- MIC (Staphylococcus aureus [23]): > 128 µg/mL
- MIC (Staphylococcus aureus [24]): > 128 µg/mL
- MIC (Staphylococcus aureus [25]): > 128 µg/mL
- MIC (Staphylococcus aureus [26]): > 128 µg/mL
- MIC [27]: 4 µg/mL (≈ 13.8 µM)
- MIC [28]: 64 µg/mL (≈ 220 µM)
- MIC (Staphylococcus aureus [29]): > 128 µg/mL
